Source: publication PMC7933111 (ACS chemical neuroscience, 2021)
Where two headings read alike, the source gives them in different places.

Experiments:
[1] = tested on: C57BL/6 wild-type mice; test: Head-twitch response; type: in vivo, mouse; conditions: for effect of antagonist pretreatment on HTR in mice administered 1-NP or 2-NP: 5-HT1AR antagonist WAY100635 or 5-HT2CR antagonist SB-242084 pretreatment; for HTR counts vs vehicle: 5 mg/kg, first 30 min postinjection, wild-type
[2] = target: T1, 5-HT2AR (Homo sapiens, UniProt P28223); type: binding
T1 sequence (P28223 whole entry): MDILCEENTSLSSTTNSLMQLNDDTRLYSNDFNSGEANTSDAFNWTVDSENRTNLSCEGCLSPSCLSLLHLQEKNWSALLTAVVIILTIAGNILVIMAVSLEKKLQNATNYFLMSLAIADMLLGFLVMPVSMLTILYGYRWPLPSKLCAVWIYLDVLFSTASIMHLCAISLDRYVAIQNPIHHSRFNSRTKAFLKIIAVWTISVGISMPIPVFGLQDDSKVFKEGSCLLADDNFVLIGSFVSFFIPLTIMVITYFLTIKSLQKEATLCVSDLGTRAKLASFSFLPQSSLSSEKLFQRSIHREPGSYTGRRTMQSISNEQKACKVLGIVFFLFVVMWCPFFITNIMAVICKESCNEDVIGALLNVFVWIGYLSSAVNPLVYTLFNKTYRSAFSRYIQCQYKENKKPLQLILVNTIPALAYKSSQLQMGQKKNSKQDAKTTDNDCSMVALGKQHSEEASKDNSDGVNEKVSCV

[3] = target: T1, 5-HT2AR; test: Intracellular Ca2+ mobilization; type: cell-based; conditions: for Emax: HEK293, read-out: Emax (Ca2+ mobilization)
[4] = tested on: 5-HT2A-KO mice; test: Head-twitch response; type: in vivo, mouse; conditions: 5 mg/kg, first 30 min postinjection
Outline: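 Adult (8–16 weeks) male 5-HT2A-KO mice rederived from 129sv (F5), from the authors' colony. After 30 min of chamber habituation for baseline, mice were dosed and followed 90 min by magnetometer. HTR counts were automated with minor visual checking and summed over the first 30 min post-injection, then compared with vehicle by one-way ANOVA with Bonferroni post hoc; n = 5–12.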

[5] = tested on: rats trained to distinguish DOM from vehicle; conditions: cited from earlier work
[6] = tested on: mice; test: GI effect of 5-HTP in mice; type: in vivo, mouse; conditions: i.p., data not shown
[7] = tested on: 5-HT2AR; test: IP1 accumulation in vivo; parameters: species or system mouse
Outline: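 Male C57BL/6 mice, 10 weeks old, received LiCl 200 mg/kg and returned home 30 min before treatment; co-administered antagonist was given in the same solution. Mice were decapitated 60 min later, and frontal cortex and posterior cerebellum were frozen at −80 °C. Tissue was bead-lysed at 4 °C in kit buffer with 50 mM LiCl and centrifuged at 17 000g. HTRF was read in duplicate; inverted 615/665 ratio, cortex/cerebellum fold-change; n = 3/group.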

[8] = tested on: mice; test: Quantification of feces; type: in vivo, mouse
Outline: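 Mice habituated to the monitoring chambers and to i.p. injections were acclimated 30 min, then injected i.p. with drug(s) or saline vehicle at 10 μL/g. Feces were counted over the first 30 min; pellets present before or immediately after injection were excluded. n = 9; two-way ANOVA with Bonferroni post hoc.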

[9] = target: T1, 5-HT2AR; test: IP1 accumulation in vitro; type: cell-based; conditions: single concentration, 30 min at 37 °C
[10] = target: T1, 5-HT2AR; type: binding; remark: listed apart in the source
[11] = target: 5-HT2AR; test: [3H]ketanserin binding displacement, mouse frontal cortex membranes; conditions: 5 nM [3H]ketanserin
[12] = tested on: c-fos, egr-1, egr-2; test: Immediate early gene expression in somatosensory cortex, wild-type mice; type: in vivo, mouse; conditions: 5 mg/kg, 60 min, wild-type 129S6/SvEv
[13] = tested on: c-fos, egr-1, egr-2; test: Immediate early gene expression in somatosensory cortex, 5-HT2AR-KO mice; type: in vivo, mouse; conditions: 5 mg/kg, 60 min, 5-HT2AR-KO littermates
Outline: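 Adult (10–20 weeks) 129S6/SvEv 5-HT2AR-KO mice, born to Htr2a± heterozygote breeders. Somatosensory cortex was taken 60 min after 5 mg/kg test compound or vehicle, and c-fos, egr-1 and egr-2 expression was measured alongside a housekeeping gene; n = 5.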

With “6-chloro-2,3-dihydro-5-methyl-N-[6-[(2-methyl-3-pyridinyl)oxy]-3-pyridinyl]-1H-indole-1-carboxyamide dihydrochloride [SB-242084]” the “effect of antagonist pretreatment on HTR in mice administered 1-NP or 2-NP” value [1] was “did not significantly affect HTR”.

For `c1ccc2c(N3CCNCC3)cccc2c1` [1-NP, 1-(naphthalen-1-yl)piperazine], the “HTR counts vs vehicle” value [1] was “Neither isoquipazine nor 1-NP produced changes in HTR counts”, the HTR dose-response ([1]; i.p.) was “apparent suppression of HTR counts at all tested doses” and the Ki [2] was 0.1 µM.

In the case of `c1ccc2cc(N3CCNCC3)ccc2c1` [2-NP, 1-(naphthalen-2-yl)piperazine], the EC50 [3] is reported as 0.15 µM, the Emax [3] is reported as 48.9% and the “HTR vs vehicle in 5-HT2AR-KO mice” value [4] is reported as “did not differ”. For the same molecule, the “generalization for the DOM stimulus” value [5] was “full generalization”, the “HTR counts vs vehicle” value [1] was “increase in HTR that differed statistically from vehicle” and the ED50 ([1]; Mus musculus, ip, read-out: ED50 (HTR)) was 0.42 ± 0.2 mg/kg. For the same molecule, the HTR dose-response ([1]; i.p.) was “dose-dependent” and the Ki [2] was 0.724 µM.

For `N[C@@H](Cc1c[nH]c2ccc(O)cc12)C(=O)O` [5-HTP, 5-hydroxytryptophan], the GI effect [6] was “produced diarrhea”.

With `COc1cccc([C@H](O)C2CCN(CCc3ccc(F)cc3)CC2)c1OC` [M100907, (R)-(+)-α-(2,3-dimethoxyphenyl)-1-[2-(4-fluorophenyl)ethyl]-4-pipidinemethanol] the “effect on quipazine-induced IP1 accumulation in vivo” value ([7]; M100907 0.1 mg/kg with quipazine 5 mg/kg) was “successfully blocked”.

With `COc1ccccc1N1CCN(CCN(C(=O)C2CCCCC2)c2ccccn2)CC1.O=C(O)/C=C\C(=O)O` [WAY100635, N-[2-[4-(2-methoxyphenyl)-1-piperazinyl]ethyl]-N-2-pyridinylcyclohexanecarboxamide maleate] the “effect of antagonist pretreatment on HTR in mice administered 1-NP or 2-NP” value [1] was “did not significantly affect HTR”.

In the case of `c1ccc2c(N3CCNCC3)nccc2c1` [isoquipazine, 1-(piperazin-1-yl)isoquinoline], the IC50 [3] is reported as 24.7 µM, the “HTR counts vs vehicle” value [1] is reported as “Neither isoquipazine nor 1-NP produced changes in HTR counts” and the Ki [2] is reported as 3.8 µM.

In the case of `Cc1nccn1CC1CCc2c(c3ccccc3n2C)C1=O` (stereo not drawn) [ondansetron, 1,2,3,9-tetrahydro-9-methyl-3-[(2-methyl-1H-imidazol-1-yl)methyl]-4H-carbazol-4-one], the “effect on quipazine-induced feces count increase” value ([8]; ondansetron 1 mg/kg with quipazine 5 mg/kg, 30 min following cotreatment) is reported as “successfully reduced”.

With `c1ccc2nc(N3CCNCC3)ccc2c1` [quipazine, 2-(piperazin-1-yl)quinoline] the EC50 [3] was 7.26 µM, the Emax [3] was 44.3% and the “IP1 accumulation (in words)” value [9] was “robust increase of IP1 accumulation”. The “HTR vs vehicle in 5-HT2AR-KO mice” value [4] was “did not differ”, the Ki [10] was 5.13 µM and the “effect on feces count” value ([8]; quipazine 5 mg/kg, first 30 min) was “feces count increase”. The pKi [11] was 5.601 ± 0.16, the “effect on HTR counts” value ([1]; different doses, i.p., 90 min recording) was “robust and long-lasting increase on HTR counts” and the “duration of HTR increase” value ([1]; highest doses evaluated) was “over 90 min”. The “time of peak of HTR increase post injection” value ([1]; i.p.) was no more than 30 min, the “cortical expression of c-fos, egr-1 and egr-2” value [12] was “exhibited changes in the cortical expression of c-fos, egr-1, and egr-2” and the “IP1 accumulation in frontal cortex vs vehicle” value ([7]; 5 mg/kg, LiCl 200 mg/kg pretreatment, 60 min) was “greater accumulation of IP1”. For the same molecule, the “changes in c-fos, egr-1 and egr-2 expression” value [13] was “not observed” and the Ki [2] was 20 µM.
